{"source": "the RNAGym collection of RNA variant scans (doi:10.1126/science.aae0568)", "parents": {"B1": {"name": "tRNA (parent)", "chain": "GUUCCGUUGGCGUAAUGGUAACGCGUCUCCCUCCUAAGGAGAAGACUGCGGGUUCGAGUCCCGUACGGAACG"}}, "note": "Fewer inactive variants are shown than the library holds.", "data": [{"variants_of": "B1", "test": "yeast fitness relative to wild type (ratio to wild type); higher = fitter; tRNA-Arg(CCU), competitive growth, 37 C, YPD", "in_short": "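Genotype frequency changes were the basis for Darwinian fitness relative to wild type. The frequencies came from 100-nucleotide paired-end sequencing of gene amplicons from the start population and each end population of pooled yeast strains with tRNA-Arg(CCU) gene variants at the native locus. Competition ran in YPD at 37°C for 24 hours in six replicates, genotypes needed ≥ 100 starting reads, and estimates < 0.5 were set to 0.5.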", "values": [{"variant": "GUCCCGUUGGCGUAAUGGUAACGCGUCUCCCUCCUAAGGAGAAGACUGCGGGUUAGAGUCCCGUUCGGAACG", "note": "[U3C C55A A65U]", "yeast fitness": "≤ 0.5"}, {"variant": "GUCCCGUUGGCGUAAUGGUAACGCGUCUCCCUCCUAAGGAGAAGACUGCGGGUUGGAGUCCCGUACGGAACG", "note": "[U3C C55G]", "yeast fitness": 0.619}, {"variant": "GUCCCGUUGGCGUAAUGGUAACGCGUCUCCCUCCUAAGGAGAAGACUGCGGGUUGGAGUCCCGUACGCAACG", "note": "[U3C C55G G68C]", "yeast fitness": "≤ 0.5"}, {"variant": "GUCCCGUUGGCGUAAUGGUAACGCGUCUCCCUCCUAAGGAGAAGACUGCGGGUUCGAGUACCGUACGGAACG", "note": "[U3C C60A]", "yeast fitness": 0.619}, {"variant": "GUCCCGUUGGCGUAAUGGUAACGCGUCUCCCUCCUAAGGAGAAGACUGCGGGUUCGAGUACCGUAUGGAACG", "note": "[U3C C60A C66U]", "yeast fitness": 0.651}, {"variant": "GUCCCGUUGGCGUAAUGGUAACGCGUCUCCCUCCUAAGGAGAAGACUGCGGGUUCGAGUGCCGUACCGAACG", "note": "[U3C C60G G67C]", "yeast fitness": "≤ 0.5"}, {"variant": "GUCCCGUUGGCGUAAUGGUAACGCGUCUCCCUCCUAAGGAGAAGACUGCGGGUUCGAGUCGCGUACGGAACG", "note": "[U3C C61G]", "yeast fitness": 0.604}, {"variant": "GUCCCGUUGGCGUAAUGGUAACGCGUCUCCCUCCUAAGGAGAAGACUGCGGGUUCGAGUCUCGUACGGAACG", "note": "[U3C C61U]", "yeast fitness": 0.847}, {"variant": "GUCCCGUUGGCGUAAUGGUAACGCGUCUCCCUCCUAAGGAGAAGACUGCGGGUUCGAGUCCGGUACGGAACG", "note": "[U3C C62G]", "yeast fitness": 0.853}, {"variant": "GUCCCGUUGGCGUAAUGGUAACGCGUCUCCCUCCUAAGGAGAAGACUGCGGGUUCGAGUCCGGUACGAAACG", "note": "[U3C C62G G68A]", "yeast fitness": "≤ 0.5"}, {"variant": "GUCCCGUUGGCGUAAUGGUAACGCGUCUCCCUCCUAAGGAGAAGACUGCGGGUUCGAGUCCUGUACAGAACG", "note": "[U3C C62U G67A]", "yeast fitness": 0.587}, {"variant": "GUCCCGUUGGCGUAAUGGUAACGCGUCUCCCUCCUAAGGAGAAGACUGCGGGUUCGAGUCCUGAACGGAACG", "note": "[U3C C62U U64A]", "yeast fitness": "≤ 0.5"}, {"variant": "GUCCCAUUGGCGUAAUGGUAACGCGUCUCCCUCCUAAGGAGAAGACUGCGGGUUCGAGUCCCGUACGGAACG", "note": "[U3C G6A]", "yeast fitness": 0.866}, {"variant": "GUCCCAUUGGCGUGAUGCUAACGCGUCUCUUUCCUAAGGAGAAGACUACGGGUUGGAGUCCCGUACGGAACG", "note": "[U3C G6A A14G G18C C30U C31U G48A C55G]", "yeast fitness": "≤ 0.5"}, {"variant": "GUCCCAUUGGCGUAAUGGUAACGCGUCUCUCUCCUAAGAAGAAGGUUGGGGGUUCGAGUCCCGUACGGAACG", "note": "[U3C G6A C30U G39A A45G C46U C49G]", "yeast fitness": "≤ 0.5"}, {"variant": "GUCCCAUUGGCGUAAUGCUAACGCGUCUCCCUCCUAAGGAGAAGUCUGCGGGUUCGAGUCCCGUACGAAACG", "note": "[U3C G6A G18C A45U G68A]", "yeast fitness": "≤ 0.5"}, {"variant": "GUCCCAUUGGCGUAAUGCUAACGCGUCUCUUUCCUAAGGAGAAGACUACGGGUUGGAGUCCCGUACAGAACG", "note": "[U3C G6A G18C C30U C31U G48A C55G G67A]", "yeast fitness": "≤ 0.5"}, {"variant": "GUCCCCUUGGCGUAAUGGUAACGCGUCUCCCUCCUAAGGAGAAGACUGCGGGUUCGAGUCCCGUACGGAACG", "note": "[U3C G6C]", "yeast fitness": 0.753}, {"variant": "GUCCCCUUGGCGUUAUGGUAACGCAUCUCCCUCCUAAAGAGAAGACAGCGGGUUCGAGUCCCGUACGGCACG", "note": "[U3C G6C A14U G25A G38A U47A A69C]", "yeast fitness": "≤ 0.5"}, {"variant": "GUCCCCUUGGCGUUAUGGUAACGCAUCUCCCUCCUAAAGAGAAGACAGCGGGUUCGAGUGCCGUACGGAGCG", "note": "[U3C G6C A14U G25A G38A U47A C60G A70G]", "yeast fitness": 0.51}, {"variant": "GUCCCGUUAGCGUAAUGGUAACGCGUCUCCCUCCUAAGGAGAAGACUGCGGGUUCGAGUCCCGUACGGAACG", "note": "[U3C G9A]", "yeast fitness": 1.04}, {"variant": "GUCCCGUUAGCGUGAUGGUAACGCGUCUCCCUCCUAAGGAGAAGACUGCGGGUUCGAGUCCCGUAUGGAACG", "note": "[U3C G9A A14G C66U]", "yeast fitness": "≤ 0.5"}, {"variant": "GUCCCGUUAGCGUAUUGGUAACGCGUCUCACUCAUAAGGAGGAGACUGCGGGUUCGAGUCCCGUACGGAACG", "note": "[U3C G9A A15U C30A C34A A42G]", "yeast fitness": "≤ 0.5"}, {"variant": "GUCCCGUUAGCGUAAUGGUCACGCGUCUUCCUCCUAAGGAGAAGACUGCCGGUUCGAGGCCUGUACGAAACG", "note": "[U3C G9A A20C C29U G50C U59G C62U G68A]", "yeast fitness": "≤ 0.5"}, {"variant": "GUCCCGUUAGCGUAAUGGUAACGCGUCUCCCUCCUAAGGAGUAGACUGCGGGUUCGAGUCCCGUACGGAUCG", "note": "[U3C G9A A42U A70U]", "yeast fitness": "≤ 0.5"}, {"variant": "GUCCCGUUAGCGUAAUGGUAACGCGUCUCCCUCCUAAGGAGAAGACUGCGGGUUCGGGUCCCGUUCGGAACG", "note": "[U3C G9A A57G A65U]", "yeast fitness": "≤ 0.5"}, {"variant": "GUCCCGUUAGCGUAAUGGUAACGCGUCUCCCUCCUAAGGAGAAGACUGCGGGUUCGAGUCCCGUGCGGAACG", "note": "[U3C G9A A65G]", "yeast fitness": 0.888}, {"variant": "GUCCCGUUAGCGUAAUGGUAACGCGUCUCCCUCCUAAGGAGAAGACUGCGGGUUCGAGUCCCGUACGGCACG", "note": "[U3C G9A A69C]", "yeast fitness": 0.905}, {"variant": "GUCCCGUUAGUGUAAUGGUAACGCGUCUCCCUCCUAAGGAGAAGACUGCGGGUUCGAGUCCCGUACGGAACG", "note": "[U3C G9A C11U]", "yeast fitness": 0.808}, {"variant": "GUCCCGUUAGCGUAAUGGUAACGCGUCUCACUCCUAAGGAGAAGACUGCGGGUUCGAGUCCCGUACUGAACG", "note": "[U3C G9A C30A G67U]", "yeast fitness": "≤ 0.5"}, {"variant": "GUCCCGUUAGCGUAAUGGUAACGCGUCUCCCUCUUAAGGAGAAGACUGCGGGUUCGAGUCCCGUUCGGAACG", "note": "[U3C G9A C34U A65U]", "yeast fitness": "≤ 0.5"}, {"variant": "GUCCCGUUAGCGUAAUAGUAACGCGUCUCCCUCCUAAGGAGAAGACUGCGGGUUCGAGUCCCGUACGGAACG", "note": "[U3C G9A G17A]", "yeast fitness": 0.798}, {"variant": "GUCCCGUUAGCGUAAUGGUAACGCGUCUCCCUCCUAAGGAGAAGACUGCAGGUUCGAGUCCCGUACGGAACG", "note": "[U3C G9A G50A]", "yeast fitness": 0.838}, {"variant": "GUCCCGUUAGCGUAAUGGUAACGCGUCUCCCUCCUAAGGAGAAGACUGCGGGUUCGAGUCCCGUACGAAACG", "note": "[U3C G9A G68A]", "yeast fitness": 0.843}, {"variant": "GUCCCGUUAGCGUAAUGGCAACGCGUCUCCCUCCUAAGGAGAAGACUGCGGGUUCGAGUCCCGUACGGAACG", "note": "[U3C G9A U19C]", "yeast fitness": 0.816}, {"variant": "GUCCCGUUCGCGUAAUGGUAACGCGUCUCCCUCCUAAGGAGAAGACUGCGGGUUCGAGUCCCGUACGGAACG", "note": "[U3C G9C]", "yeast fitness": 0.712}, {"variant": "GUCCCGUUCGCGUAAUGGUAACGCGUCUCCCUCCUAAGGAGAAGACUGCGGGUUCGAGUCCCGUACGGAUCG", "note": "[U3C G9C A70U]", "yeast fitness": "≤ 0.5"}, {"variant": "GUCCCGUUCGUGUAAUGGUAACGCGUCUGACUCCUAAGGAGAAGACUGCGGGUUCGAGUCCCGGACGGCACG", "note": "[U3C G9C C11U C29G C30A U64G A69C]", "yeast fitness": "≤ 0.5"}]}]}
